# Data taken from PMC7108400 (Leukemia research, 2019).
# “Also recorded” adds a separate entry of the source. Where two headings read alike, the source gives them in different places.
# Columns and labels:
# [1] = Panobinostat plasma pharmacokinetics, cycle 1 day 8, non-compartmental; format: in vivo, human; conditions: for CL/F / AUC / AUC(0-t) / Vd/F: geometric mean (%CV); for Cmax / AUC / AUC(0-t) / half-life / Tmax / Vd/F: human, plasma, oral; for AUC: AUC0inf; for half-life: T1/2, Median (range); for Tmax: Median (range); for Vd/F: Vz/F
# Method in brief: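 Adults <65 y with newly diagnosed high-risk AML received oral HDAC-inhibitor test compound thrice weekly from day 8, after idarubicin 12 mg/m²/d IV (days 1–3) and ara-C 100 mg/m²/d continuous IV (days 1–7). On cycle 1 day 8, 3 mL blood was drawn pre-dose and at 0.5–28 h. Plasma parameters were derived non-compartmentally; geometric mean (%CV) excluded zero concentrations, and Tmax is median (range).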
# [2] = Dose-limiting toxicities and MTD/RP2D determination; format: in vivo
# [3] = test system: AML progressed on standard therapy / advanced hematologic malignancies; conditions: single agent, cited from earlier work
# AML = conditions: cited from earlier work
# BRCA1, CHK1, and RAD51 = conditions: AML cell lines; cited from earlier work
# newly diagnosed AML = conditions: cited from earlier work
# [4] = test system: newly diagnosed primary or secondary high-risk AML; test: Anti-leukemic efficacy; format: in vivo, human; conditions: for ORR: 20-mg dose level
# [5] = test system: first relapse or primary refractory AML; conditions: cited from earlier work
# [6] = test system: AML cell lines and primary AML cells from patients; conditions: combination with doxorubicin; cited from earlier work
# de novo AML = conditions: cited from earlier work
# [7] = 20 mg, PAN 20 mg (expansion phase), N=10
# [8] = elderly patients (> 65 years), with idarubicin and ara-C
# [9] = PAN 20 mg (expansion phase), N=12
smiles,measurement,setting,value
Cc1[nH]c2ccccc2c1CCNCc1ccc(/C=C/C(=O)NO)cc1 [panobinostat],CL/F,"[1]; PAN 15 mg, N=10",295 (54.7) L/h
same,CL/F,"[1]; PAN 20 mg (expansion phase), N=10",193 (32.3) L/h
same,CL/F,"[1]; PAN 20 mg, N=11",269 (68.2) L/h
same,"Tmax, Median (range)","[1]; PAN 25 mg, N=8",2.02 [1.25–4.90] h
same,CL/F,"[1]; PAN 25 mg, N=8",294 (44.3) L/h
same,Cmax,[1]; 15 mg,6.03 ng/mL
same,AUC,"[1]; 15 mg, PAN 15 mg, N=10",50.8 ng·h/mL
same,AUC(0-t),"[1]; 15 mg, AUC0–24, PAN 15 mg, N=10",42.5 ng·h/mL
same,half-life,"[1]; 15 mg, PAN 15 mg, N=10",8.74 h
same,Tmax,"[1]; 15 mg, PAN 15 mg, N=10",3 h
same,Vd/F,"[1]; 15 mg, PAN 15 mg, N=10",3920 L
same,Cmax,[1]; 20 mg,15 ng/mL
same,AUC,[1]; [7],103 ng·h/mL
same,AUC,"[1]; 20 mg, PAN 20 mg, N=11",74.3 ng·h/mL
same,AUC(0-t),"[1]; 20 mg, AUC0–24, PAN 20 mg (expansion phase), N=10",92.7 ng·h/mL
same,AUC(0-t),"[1]; 20 mg, AUC0–24, PAN 20 mg, N=11",62.6 ng·h/mL
same,half-life,[1]; [7],7.94 h
same,half-life,"[1]; 20 mg, PAN 20 mg, N=11",9.7 h
same,Tmax,[1]; [7],1.98 h
same,Tmax,"[1]; 20 mg, PAN 20 mg, N=11",1.05 h
same,Vd/F,[1]; [7],1810 L
same,Vd/F,"[1]; 20 mg, PAN 20 mg, N=11",3790 L
same,Cmax,[1]; 25 mg,11.2 ng/mL
same,AUC,"[1]; 25 mg, PAN 25 mg, N=8",85 ng·h/mL
same,AUC(0-t),"[1]; 25 mg, AUC0–24, PAN 25 mg, N=8",74.6 ng·h/mL
same,half-life,"[1]; 25 mg, PAN 25 mg, N=8",7.81 h
same,Vd/F,"[1]; 25 mg, PAN 25 mg, N=8",3360 L
same,Patients who experienced DLTs during induction,"[2]; human, in vivo",7 patients
same,Recommended phase 2 dose (RP2D) of panobinostat,"[2]; human, in vivo",20 mg
same,MTD,"[2]; patients 18–65 years, staggered schedule with idarubicin and ara-C",not reached
same,Complete remission (CR),"[3]; of 86 patients, 60-mg dose",2 patients
same,MTD of panobinostat alone,[3],60 mg
same,Grade ≥ 3 AEs,AML; panobinostat 30 mg combined with azacitidine,97%
same,SAE: sepsis,1 in 25 mg and 1 in 20 mg expansion groups,2 patients
same,"Discontinuation, primary reason death","All patients, n=46",5 (10.9) n (%)
same,"Discontinuation, primary reason death","PAN 15 mg, n=11",1 (9.1) n (%)
same,"Discontinuation, primary reason death","PAN 20 mg (dose expansion), n=12",3 (25) n (%)
same,SAE: infections,all dose groups,5 patients
same,On-treatment deaths during the induction phase,all in the 20 mg expansion dose group,6.5%
same,Deaths during the study period or within 28 days after the end of treatment,all patients,6 deaths
same,Deaths in the induction phase,all patients,3 deaths
same,Deaths overall (induction and consolidation),all patients,5 deaths
same,"Abdominal pain, Any grade","human, in vivo",3 (6.5) n (%)
same,"Abdominal pain, Grade 3 or 4","human, in vivo",0 (0.0) n (%)
same,All-grade cardiac events,"human, in vivo",6.5%
same,"Alopecia, Any grade","human, in vivo",3 (6.5) n (%)
same,"Alopecia, Grade 3 or 4","human, in vivo",0 (0.0) n (%)
same,"Anemia, Any grade","human, in vivo",17 (37.0) n (%)
same,"Anemia, Grade 3 or 4","human, in vivo",15 (32.6) n (%)
same,"Anemia, all-grade","human, in vivo",37%
same,"Decreased appetite, Any grade","human, in vivo",10 (21.7) n (%)
same,"Decreased appetite, Grade 3 or 4","human, in vivo",1 (2.2) n (%)
same,"Decreased appetite, all-grade","human, in vivo",21.7%
same,"Diarrhea, Any grade","human, in vivo",25 (54.3) n (%)
same,"Diarrhea, Grade 3 or 4","human, in vivo",3 (6.5) n (%)
same,"Discontinuation, primary reason adverse events","human, in vivo",8 (17.4) n (%)
same,Discontinued due to AEs,"human, in vivo",15.8%
same,"Dyspepsia, Any grade","human, in vivo",2 (4.3) n (%)
same,"Dyspepsia, Grade 3 or 4","human, in vivo",0 (0.0) n (%)
same,"Fatigue, Any grade","human, in vivo",8 (17.4) n (%)
same,"Fatigue, Grade 3 or 4","human, in vivo",1 (2.2) n (%)
same,"Fatigue, all-grade","human, in vivo",17.4%
same,"Febrile neutropenia, Any grade","human, in vivo",17 (37.0) n (%)
same,"Febrile neutropenia, Grade 3 or 4","human, in vivo",16 (34.8) n (%)
same,"Febrile neutropenia, all-grade","human, in vivo",37%
same,Grade 3 or 4 AEs suspected to be treatment-related,"human, in vivo",73.9%
same,"Hypokalemia, Any grade","human, in vivo",7 (15.2) n (%)
same,"Hypokalemia, Grade 3 or 4","human, in vivo",3 (6.5) n (%)
same,"Left ventricular dysfunction, Any grade","human, in vivo",3 (6.5) n (%)
same,"Left ventricular dysfunction, Grade 3 or 4","human, in vivo",2 (4.3) n (%)
same,"Leukopenia, Any grade","human, in vivo",2 (4.3) n (%)
same,"Leukopenia, Grade 3 or 4","human, in vivo",2 (4.3) n (%)
same,"Leukopenia, all-grade","human, in vivo",4.3%
same,"Nausea, Any grade","human, in vivo",18 (39.1) n (%)
same,"Nausea, Grade 3 or 4","human, in vivo",0 (0.0) n (%)
same,"Neutropenia, Any grade","human, in vivo",9 (19.6) n (%)
same,"Neutropenia, Grade 3 or 4","human, in vivo",9 (19.6) n (%)
same,"Neutropenia, all-grade","human, in vivo",19.6%
same,Patients with AEs,"human, in vivo",84.8%
same,"Pyrexia, Any grade","human, in vivo",6 (13.0) n (%)
same,"Pyrexia, Grade 3 or 4","human, in vivo",0 (0.0) n (%)
same,SAE: cardiac disorders,"human, in vivo",5 patients
same,SAE: grade ≥ 3 febrile neutropenia,"human, in vivo",10 patients
same,"Stomatitis, Any grade","human, in vivo",9 (19.6) n (%)
same,"Stomatitis, Grade 3 or 4","human, in vivo",0 (0.0) n (%)
same,"Stomatitis, all-grade","human, in vivo",19.6%
same,"Thrombocytopenia, Any grade","human, in vivo",21 (45.7) n (%)
same,"Thrombocytopenia, Grade 3 or 4","human, in vivo",21 (45.7) n (%)
same,"Thrombocytopenia, all-grade","human, in vivo",45.7%
same,Treatment discontinuation due to AEs,"human, in vivo",17.4%
same,"Vomiting, Any grade","human, in vivo",10 (21.7) n (%)
same,"Vomiting, Grade 3 or 4","human, in vivo",0 (0.0) n (%)
same,"Vomiting, all-grade","human, in vivo",21.7%
same,"Expression of BRCA1, CHK1, and RAD51","BRCA1, CHK1, and RAD51","decreases the levels of key proteins BRCA1, CHK1, and RAD51; also recorded: reduce the expression of BRCA1, CHK1, and RAD51"
same,CR rate,newly diagnosed AML; [8],64%
same,Median time to relapse,newly diagnosed AML; [8],17.0 months
same,MTD of panobinostat,"newly diagnosed AML; with 8 mg/m^2 idarubicin (day 1–3) and 100 mg/m^2 ara-C (day 1–7), elderly",10 mg
same,Response rate,[4]; 15-mg dose group,81.8%
same,CRi,[4]; 15-mg dose group (3 patients),27.3%
same,CR,[4]; 15-mg dose group (6 patients),54.5%
same,ORR,[4]; escalation phase (9 patients),60%
same,ORR,[4]; expansion phase (6 patients),50%
same,Complete remission (CR),"[4]; All patients, N=46",20 (43.5) n (%)
same,Complete remission with incomplete blood count recovery (CRi),"[4]; All patients, N=46",8 (17.4) n (%)
same,Partial remission (PR),"[4]; All patients, N=46",2 (4.3) n (%)
same,Response rate (CR or CRi),"[4]; All patients, N=46",28 (60.9) n (%)
same,Treatment failure,"[4]; All patients, N=46",13 (28.3) n (%)
same,Complete remission (CR),"[4]; PAN 15 mg, N=11",6 (54.5) n (%)
same,Complete remission with incomplete blood count recovery (CRi),"[4]; PAN 15 mg, N=11",3 (27.3) n (%)
same,Partial remission (PR),"[4]; PAN 15 mg, N=11",0 (0.0) n (%)
same,Response rate (CR or CRi),"[4]; PAN 15 mg, N=11",9 (81.8) n (%)
same,Treatment failure,"[4]; PAN 15 mg, N=11",1 (9.1) n (%)
same,Complete remission (CR),[4]; [9],5 (41.7) n (%)
same,Complete remission with incomplete blood count recovery (CRi),[4]; [9],1 (8.3) n (%)
same,Partial remission (PR),[4]; [9],1 (8.3) n (%)
same,Response rate (CR or CRi),[4]; [9],6 (50.0) n (%)
same,Treatment failure,[4]; [9],3 (25.0) n (%)
same,Complete remission (CR),"[4]; PAN 20 mg, N=15",7 (46.7) n (%)
same,Complete remission with incomplete blood count recovery (CRi),"[4]; PAN 20 mg, N=15",2 (13.3) n (%)
same,Partial remission (PR),"[4]; PAN 20 mg, N=15",0 (0.0) n (%)
same,Response rate (CR or CRi),"[4]; PAN 20 mg, N=15",9 (60.0) n (%)
same,Treatment failure,"[4]; PAN 20 mg, N=15",6 (40.0) n (%)
same,Complete remission (CR),"[4]; PAN 25 mg, N=8",2 (25.0) n (%)
same,Complete remission with incomplete blood count recovery (CRi),"[4]; PAN 25 mg, N=8",2 (25.0) n (%)
same,Partial remission (PR),"[4]; PAN 25 mg, N=8",1 (12.5) n (%)
same,Response rate (CR or CRi),"[4]; PAN 25 mg, N=8",4 (50.0) n (%)
same,Treatment failure,"[4]; PAN 25 mg, N=8",3 (37.5) n (%)
same,Re-induction rate (second induction cycle),[4]; Ten of 46 patients,22%
same,Overall response rate (ORR) (CR or CRi),[4]; all 46 patients,60.9%
same,CR with incomplete count recovery (CRi),[4]; all 46 patients (8 patients),17.4%
same,Complete remission (CR),[4]; all 46 patients (20 patients),43.5%
same,Event-free survival at 1-year,[4]; all patients,78.3%
same,Treatment discontinuation due to disease progression,[4]; all patients (11 patients),23.9%
same,Median overall survival,[4]; current study,not reached
same,Median duration of response,[4]; inadequate number of events at last censoring,not estimable
same,DLTs,"[5]; first 2 cohorts, 20 mg and 30 mg thrice weekly",no DLTs occurred
same,CR/CRi rate,[5]; plus ara-C and mitoxantrone,46%
same,RP2D of panobinostat,[5]; with mitoxantrone and ara-C as salvage therapy,50 mg
same,Cell death (caspase-dependent apoptosis),[6],induces cell death
O=C(CCCCCCC(=O)Nc1ccccc1)NO [vorinostat],Median overall survival,de novo AML; median follow-up of 82 weeks,82 weeks
same,All-grade cardiac events,de novo AML; with idarubicin and ara-C,15%
same,Diarrhea,de novo AML; with idarubicin and ara-C,72%
same,Nausea,de novo AML; with idarubicin and ara-C,65%
Nc1ncn([C@@H]2O[C@H](CO)[C@@H](O)[C@H]2O)c(=O)n1 [azacitidine],Grade ≥ 3 AEs,AML; azacitidine alone,81%
